The text below walks through data of ChEMBL document CHEMBL1153986, “Novel approach for chemotype hopping based on annotated databases of chemically feasible fragments and a prospective case study: new melanin concentrating hormone antagonists” (J Med Chem, 2009).

For assay [1], the target named is T1, Melanin-concentrating hormone receptor 1 (Homo sapiens, UniProt Q99705). Nature of the assay: Antagonist activity at MCH1R. The format is functional. Put shortly:
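MCH-1 receptor-expressing CHO cells seeded 24 h before (5000 cells/well), loaded with calcium assay kit containing 10 mM probenicide for 90 min at 37 °C, 5% CO2. Serial dilutions of compound added, 20 min at room temperature in the dark, then submaximal MCH challenge; intracellular calcium change recorded on FLIPR III.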

The target of assay [2] is T1, Melanin-concentrating hormone receptor 1. Nature of the assay: Antagonist activity at MCH1R by [35S]GTPgammaS binding assay. The format is functional. Background: GTPγS is a poorly hydrolysed GTP analogue; its binding reports G protein activation.
For assay [3] the target is unchanged.

T1 sequence (Q99705 whole entry): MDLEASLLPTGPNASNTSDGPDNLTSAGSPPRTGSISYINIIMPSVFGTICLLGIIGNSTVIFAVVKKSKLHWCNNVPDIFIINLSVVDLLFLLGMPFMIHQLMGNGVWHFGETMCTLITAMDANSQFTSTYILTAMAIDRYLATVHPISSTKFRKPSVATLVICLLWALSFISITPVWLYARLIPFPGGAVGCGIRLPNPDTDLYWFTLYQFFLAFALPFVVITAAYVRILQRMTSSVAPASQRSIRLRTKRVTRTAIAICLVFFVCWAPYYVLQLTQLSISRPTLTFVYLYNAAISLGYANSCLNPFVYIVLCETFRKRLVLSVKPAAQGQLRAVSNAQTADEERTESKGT

Compound `COc1cc(-n2nnc3cc(-c4ccc(Cl)cc4)sc3c2=O)ccc1N1CC[C@@H](O)C1` had a concentration for half-maximal inhibition (IC50) in assay [1] of more than 5000 nM.

`CN(C)CC1CCc2cc(NC(=O)c3ccc(-c4ccc(F)cc4)cc3)ccc2C1` (centres undefined) registered an IC50 in assay [2] of 19 nM. This counts as double-digit nanomolar.

In assay [3], `COc1cc(-n2ccnc(OCCc3ccccc3)c2=O)ccc1OCCN1CCCC1` had a half-inhibitory concentration (IC50) of 83.2 nM.

Regarding `CCN(CC)Cc1ccc2c(c1)CCC(N1CCN(CCc3ccc(F)cc3)CC1=O)C2` (centres undefined), in assay [1], the affinity corresponds to a Ki of 3 nM. That is a single-digit nanomolar value.

The compound `COc1cc(-n2cnc3cc(-c4ccccc4)ccc3c2=O)ccc1OCCN1CCCC1` displayed an Activity in assay [1] of 2.1 nM.

With `COc1cc(-c2cnc3[nH]c(-c4ccc(Cl)cc4)cn3c2=O)ccc1OCCN1CCCC1`, the affinity in assay [1] corresponds to a Ki of 77 nM.

On to `C(=C\c1ccc(-c2nnc(CSCCOc3ccccc3)o2)cc1)/CN1CCCC1`, for which the Activity in assay [1] stood at 1.9 nM.

As for `CN(C)CCOc1ccc(-n2ccn(-c3ccc(Oc4ccccc4)cc3)c2=O)cc1`, the IC50 in assay [1] is more than 100 nM.

Compound `COc1cc(-n2ccnc(CCCc3ccccc3)c2=O)ccc1OCCN1CCCC1` showed an IC50 in assay [3] of 105 nM.

In turn, `CN[C@@H]1CCN(c2ccc(-n3ccc4cc(-c5ccc(C(F)(F)F)cc5)sc4c3=O)cn2)C1` came in with an inhibitory constant (Ki) in assay [1] of 3.3 nM. This lies in the single-digit nanomolar range.

In turn, `COc1cc(-n2ccnc(NCCc3ccccc3)c2=O)ccc1OCCN1CCCC1` gave an IC50 in assay [3] of 45.7 nM. That is a double-digit nanomolar value.

Consider `CC(C)N(C)c1nc2cc(-c3noc(COCc4ccc(Cl)cc4)n3)ccc2[nH]1`, for which the IC50 in assay [1] worked out at 7 nM. That is a single-digit nanomolar value.

In the case of `Cn1cc(CCN2CCCC2)c2ccc(-n3ccc4nc(-c5ccc(Cl)cc5)sc4c3=O)cc21`, the affinity in assay [1], expressed as Ki, was 3.16 nM.

On to `O=c1cc(/C=C/c2ccccc2)ccn1-c1ccc(OCCN2CCCC2)cc1`, for which the Activity in assay [1] was determined as 1.5 nM.

As usually defined, the IC50 is the concentration that inhibits the measured activity by half. High values mean lower potency, low ones higher potency. The Ki is the dissociation constant of the complex between target and ligand, obtained from inhibition or displacement.
